An excerpt weighted towards active compounds, which were near 2.8% of everything screened.
NPY Y2 blocker – NPY-Y2 receptor antagonists, primary screen, cell-based | NPY-Y2 expressing cells, antagonist mode | inhibition, % at 2.7 µM | actives 0.99% (n = 140,000) | AID 793, 2007
NPY-Y2 PAM-ag – NPY-Y2 potentiators or agonists, primary screen, cell-based; Neuropeptide Y receptor type 2 (Homo sapiens), P49146; cells expressing NPY-Y2, potentiator/agonist read-out; activation, % at 3.6 µM; actives 0.45% (n = 220,000); in the data active = activation above about 27%;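 also: cells stimulated with NPY near EC25 plus isoproterenol at EC100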
MDM2 E3 inh – MDM2-luciferase reporter signal enhancers, primary screen, MDM2 E3 ligase inhibitor project, cell-based, luminescence, 1536-well | actives 0.11% (n = 210,000) | signal enhancement, % at 5 µM | E3 ubiquitin-protein ligase Mdm2 (Homo sapiens), Q00987 | AID 1230, 2008 | cell-based MDM2 ubiquitination luciferase reporter, 2 h; 0 = plate control, 100 = twice control, blank-subtracted;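 active = signal enhancement of 30% or more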;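 also: luminescence tracks abundance of the self-degrading MDM2-luciferase fusion protein; higher signal means inhibition of MDM2 E3 ligase activity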
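Timing – 2 h compound exposure at 37 °C · Assay system – mammalian cells stably expressing self-ubiquitinating, self-degrading MDM2 E3–luciferase fusion · Amount – 2000 cells seeded into each well · Measure – % luminescence enhancement versus blank-corrected plate control mean · Measured by – SteadyLite luminescence, 15 min reagent step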
NPY-Y1 PAM-ag – NPY-Y1 receptor potentiators or agonists, primary screen, cell-based; activation, % at 3.6 µM; Neuropeptide Y receptor type 1 (Homo sapiens), P25929; actives 0.37% (n = 220,000); AID 1304, 2008; NPY-Y1 expressing cells, potentiator/agonist activation; in the data active = activation above about 33%, passing the limit was not always enough;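 also: cells stimulated with NPY at EC10 then isoproterenol at EC100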
Target sequence (P25929 whole entry, looked up): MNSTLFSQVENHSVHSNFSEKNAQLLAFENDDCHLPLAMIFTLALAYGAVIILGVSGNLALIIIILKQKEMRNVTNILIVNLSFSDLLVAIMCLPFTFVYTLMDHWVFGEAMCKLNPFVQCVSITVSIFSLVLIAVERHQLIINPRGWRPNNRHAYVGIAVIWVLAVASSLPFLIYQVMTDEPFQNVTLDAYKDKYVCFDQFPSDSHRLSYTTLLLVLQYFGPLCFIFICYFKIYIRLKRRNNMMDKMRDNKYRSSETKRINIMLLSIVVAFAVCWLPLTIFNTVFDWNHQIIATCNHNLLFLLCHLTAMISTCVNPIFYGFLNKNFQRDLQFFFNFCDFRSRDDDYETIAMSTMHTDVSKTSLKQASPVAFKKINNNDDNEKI
Measles CPE – compounds protecting cells from measles virus cytopathic effect, primary screen, measles RdRp inhibitor project, single point, MLSMR library, absorbance; Measles virus-infected cells, CPE protection; actives 1.5% (n = 140,000); protection (pct of control), % at 4 µM; AID 841, 2007; in the data active = protection mostly above about 24%, no sharp cut-off; inactive = mostly below about 26%
NPY Y1 blocker – NPY-Y1 receptor antagonists, primary screen, cell-based | Neuropeptide Y receptor type 1 (Homo sapiens), P25929 | HEK293-CNG Y1 cells, membrane potential fluorescence; NPY at EC95, then isoproterenol | inhibition, % at 3.6 µM | actives 1% (n = 200,000);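 active = inhibition above the campaign mean inhibition of all tested compounds plus 3 SD, cut at about 20% in these data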
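Assay system: HEK293 Y1/CNG channel cell line; Doses: single compound dose of 3.6 µM, 0.4% DMSO; Timing: dye 3 h, compound 60 min room temperature, stimulation 45 min; Technique: Membrane-potential fluorescent dye readout; Measure: % inhibition of NPY effect.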
NPY1 antag conf – NPY-Y1 receptor antagonists, retest of hits, confirmation, HEK293-CNG cells, membrane potential fluorescence, triplicate. shares compounds with NPY Y1 blocker. inhibition, % at 3.6 µM. cAMP; NPY challenge against isoproterenol-raised cAMP. actives 21% (n = 1,200); in the data active = inhibition above about 20%
NPY2 antag ctr – NPY-Y2 receptor antagonists, selectivity check, confirmation, counter-screen for NPY-Y1 antagonist project, HEK293-CNG cells, membrane potential fluorescence, triplicate; shares compounds with NPY Y1 blocker; antagonism; cells given NPY, then isoproterenol; inhibition, % at 3.6 µM; actives 28% (n = 1,200); AID 1255, 2008
Each line names hits and unclear results; the compound was inactive in the other large screens (follow-up assays come after a bar, where shown). Rule as the data show it, unless noted: active = inhibition above about 17%; inactive = the rest.

CCOC(=O)c1c(NC(=O)Cc2cccs2)sc(C)c1C	NPY Y1 blocker 21.2 | NPY1 antag conf inactive | NPY2 antag ctr inactive
Cc1ccc(NC(=O)NC(=O)CSc2nnc(-c3ccc(Cl)cc3Cl)n2N)c(C)c1	none
CCc1nc2ccccc2n1CC(O)COCC1CC=CCC1 (stereo unspecified)	none (no result: NPY Y2 blocker, Measles CPE)
O=C(Nc1cccc(S(=O)(=O)N2CCOCC2)c1)c1cnccn1	none (no result: NPY Y2 blocker, Measles CPE)
COC(/C=C/Nc1ccc(OC)cc1)=C(C#N)C#N	NPY Y1 blocker 40 | NPY1 antag conf inactive | NPY2 antag ctr inactive
CCOC1(c2ccccc2)OC(=O)c2ccccc21 (stereo unspecified)	none
COc1cc(/C=N\NC(=O)C2CC3C=CC2C3)ccc1O (stereo unspecified)	none
O=C(N/N=C/c1ccccc1OC(=O)c1ccc2c(c1)OCO2)c1cccc(F)c1	NPY Y1 blocker 20.8 | NPY1 antag conf inactive | NPY2 antag ctr inactive
Cc1cccc(NC(=O)CSc2nc(N)c(NC(=O)c3cccs3)c(=O)[nH]2)c1C	none (no result: MDM2 E3 inh)
Cc1ccc(C(C(=O)NC(C)(C)C)N(Cc2ccco2)C(=O)CCC(=O)Nc2nccs2)cc1 (stereo unspecified)	none (no result: MDM2 E3 inh, Measles CPE)
COc1ccc(-c2cc(C(=O)NCC(C)C)no2)cc1	none
CC(C)(C)OC(=O)N1CCC2(CC1)C(C#N)=C(N)OC1=C2C(=O)CCC1	none (no result: NPY Y2 blocker, Measles CPE)
COC(=O)c1c(NC(=O)CN2CCCC(C)C2)c2c(C)cccc2n1C (stereo unspecified)	NPY Y1 blocker 32 | NPY1 antag conf inactive | NPY2 antag ctr inactive
CCOC(=O)c1c(NC(=O)CN2CCN(C)CC2)sc(C(=O)Nc2ccccc2)c1C	NPY Y1 blocker 26.7 (no result: NPY Y2 blocker, Measles CPE) | NPY1 antag conf inactive | NPY2 antag ctr inactive
O=[N+]([O-])c1ccc(O)c(/C=N/NC2=NS(=O)(=O)c3ccccc32)c1	NPY Y1 blocker 35.1 (no result: NPY Y2 blocker, Measles CPE) | NPY1 antag conf inactive | NPY2 antag ctr inactive
Cc1nn(C2CCS(=O)(=O)C2)c(Cl)c1/C=C/C(=O)OCC(=O)c1c[nH]c2ccccc12 (stereo unspecified)	none
CCOC(=O)c1c(C)[nH]c(C)c1C(=O)COC(=O)c1cccc(S(=O)(=O)N(CC)CC)c1	none
CC1CCN(CCCNC(=O)c2cn(C)c3ccc(S(=O)(=O)N4CCCC4)cc3c2=O)CC1	NPY Y1 blocker 28 | NPY1 antag conf inactive | NPY2 antag ctr inactive
COc1ccc(N2CCN(c3oc(-c4ccco4)nc3C#N)CC2)cc1	NPY Y1 blocker 22 | NPY1 antag conf inactive | NPY2 antag ctr inactive
CC(C)NC(=O)NC(=O)COC(=O)c1ccc([N+](=O)[O-])cc1Cl	none (no result: NPY Y2 blocker, Measles CPE)
COc1ccc(/C=C/CN2CCC(CO)(Cc3ccccc3Cl)CC2)cc1	NPY Y1 blocker 30 (no result: NPY Y2 blocker, Measles CPE) | NPY1 antag conf inactive | NPY2 antag ctr 18
O=c1c2c3c(sc2nc2n1CCC2)CCCCC3	none (no result: NPY Y2 blocker, Measles CPE)
COc1ccccc1OCCOCCOc1c(C)cc(C)cc1Br	NPY Y1 blocker 24 | NPY1 antag conf inactive | NPY2 antag ctr inactive
COc1ccc(F)cc1C(=O)C1CCCN(Cc2cccn2-c2ccccn2)C1 (stereo unspecified)	NPY Y1 blocker 35 (no result: NPY Y2 blocker, Measles CPE) | NPY1 antag conf 23 | NPY2 antag ctr 20
O=C1CCN(S(=O)(=O)c2cccs2)c2ccc(C(F)(F)F)cc2N1	none (no result: NPY Y2 blocker, Measles CPE)
COc1cccc2c3c(c(C)nc12)CCN3c1ccccc1	NPY Y1 blocker 23 (no result: NPY Y2 blocker, Measles CPE) | NPY1 antag conf inactive | NPY2 antag ctr 21
